We go through 7 compounds from ChEMBL document CHEMBL2016463, “A Novel (18)F-Labeled Imidazo[2,1-b]benzothiazole (IBT) for High-Contrast PET Imaging of β-Amyloid Plaques” (ACS Med Chem Lett, 2011).

SMILES strings stand for the structures. Calls of active or inactive are those of the source. No cut-off for these calls is given here.

Usually Ki stands for a measure of affinity in units of concentration, obtained from inhibition or displacement.

In series [1] the test system is Brain. The experiment in a line: Ratio of drug uptake in Alzheimer's disease patient brain to healthy human brain. The settings on record: in vivo. Format: ADME, tissue-based.
For series [2], the system named is Cortex. In words: Binding affinity to amyloid beta plaque in APP/PS1 Alzheimer's disease mouse brain cortex at 4 MBq after 45 mins postinjection by immunohistochemistry analysis relative to control. The format is functional, organism-based. More on the design: dose or concentration left out as unconfirmed. The settings on record: tested as the 3H-labelled form.

Series [3] relates to Cortex. The experiment in a line: Binding affinity to amyloid beta plaque in APP/PS1 Alzheimer's disease mouse brain cortex at 13.5 MBq after 45 mins postinjection by immunohistochemistry analysis relative to control. The format is functional, organism-based. More on the design: dose or concentration left out as unconfirmed. The settings on record: tested as the 18F-labelled form.

The subject of series [4] is Brain. The experiment in a line: Drug uptake in Balb-C mouse brain at 4 to 6 MBq, iv after 5 mins by gamma counting relative to [11C]Pittsburgh compound B. The format is ADME, organism-based. The settings on record: in vivo. The essentials:
(§1)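 Male Balb-C mice received tracer or [11C] reference. Brain uptake was measured at 5 and 30 min pi and reported as mean ± SD, n ≥ 4.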

Series [5] has as its system Brain. The experiment in a line: Drug uptake in Balb-C mouse brain at 4 to 6 MBq, iv after 30 mins by gamma counting relative to [11C]Pittsburgh compound B. The settings on record: in vivo, 0.5 h. The format is ADME, organism-based. The essentials: as §1
The target in series [6] is T1, Amyloid-beta precursor protein (Homo sapiens, UniProt P05067). The experiment in a line: Displacement of [3H]Pittsburgh compound B from human Abeta1-40 after 3 hrs by liquid scintillation counting.
The target in series [7] is T1, Amyloid-beta precursor protein. The experiment in a line: Displacement of [3H]Pittsburgh compound B from human Abeta1-42 after 3 hrs by liquid scintillation counting. A general note: Loss of bound radioactivity is the signal in a displacement assay; it reports binding, not function.
Series [8] can be described thus: Metabolic stability in Balb-C mouse blood at 21 to 32 MBq, iv after 10 mins by gamma counting. Format: ADME, organism-based. The settings on record: read-out: Stability. The essentials: (§2)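 Balb-C mice were sampled for blood and brain tissue at 10 and 30 min pi. Radioactivity speciation is given as % intact tracer.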
Series [9] can be described thus: Metabolic stability in Balb-C mouse blood at 21 to 32 MBq, iv after 30 mins by gamma counting. Format: ADME, organism-based. The settings on record: read-out: Stability. The essentials: as §2
Series [10] in a line: Metabolic stability in Balb-C mouse brain at 21 to 32 MBq, iv after 10 mins by gamma counting. The format is ADME, organism-based. The settings on record: read-out: Stability. The essentials:
as §2

Series [11] in a line: Metabolic stability in Balb-C mouse brain at 21 to 32 MBq, iv after 30 mins by gamma counting. The format is ADME, organism-based. The settings on record: read-out: Stability. The procedure, abridged:
as §2

For series [12], the system named is Brain. In words: Drug uptake in APP/PS1 Alzheimer's disease mouse brain cortex at 11.7 +/- 4.1 MBq at 36 to 45 mins postinjection by uPET analysis relative to control. The format is ADME, organism-based. The conditions noted are these: in vivo. The procedure, abridged: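 APP/PS1 (homozygous) Tg mice, 24.0 ± 0.4 months old (n = 7), and age-matched C57B6/J controls, 25 ± 2 months old (n = 3). Each mouse got a single bolus of 18F tracer: 11.7 ± 4.1 MBq for Tg, 11.5 ± 3.4 MBq for controls. Images are µPET frames summed over 36–45 min pi, with CT overlaid on an MRI template. Cortical and cerebellar VOI TACs and cortex/cerebellum ratios were derived.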

The test system of series [13] is Cortex. The experiment in a line: Drug uptake in APP/PS1 Alzheimer's disease mouse brain cortex at 13.5 MBq at 45 mins postinjection by dual label autoradiography relative to control. The conditions noted are these: in vivo, 0.75 h. Format: ADME, organism-based. The essentials: (§3)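 Multimodal study of one 25-month-old APP/PS1 Tg mouse, with a 28-month-old control. Tail-vein coinjection of 18F tracer plus [3H]-reference: 13.5 + 4.0 MBq (Tg) or 10.0 + 3.7 MBq (control). Mice underwent µPET/CT for 45 min in list mode and were killed at 45 min. Ex vivo work included regional brain biodistribution and dual-label (3H/18F) digital autoradiography on 12 µm axial sections.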

Series [14] has as its system Cortex. The experiment in a line: Drug uptake in APP/PS1 Alzheimer's disease mouse brain cortex at 13.5 MBq at 45 mins postinjection by uPET/CT analysis relative to control. Format: ADME, organism-based. The conditions noted are these: in vivo, 0.75 h. The procedure, abridged: as §3
In series [15] the test system is Cortex. In words: Drug uptake in APP/PS1 Alzheimer's disease mouse brain cortex at 4 MBq at 45 mins postinjection by dual label autoradiography relative to control. The conditions noted are these: in vivo, 0.75 h. The format is ADME, organism-based. The essentials: as §3
Series [16] concerns Cortex. The experiment in a line: Drug uptake in APP/PS1 Alzheimer's disease mouse brain cortex at 4 MBq at 45 mins postinjection by uPET/CT analysis relative to control. The settings on record: in vivo, 0.75 h. The format is ADME, organism-based. The procedure, abridged:
as §3

T1 sequence (P05067 whole entry): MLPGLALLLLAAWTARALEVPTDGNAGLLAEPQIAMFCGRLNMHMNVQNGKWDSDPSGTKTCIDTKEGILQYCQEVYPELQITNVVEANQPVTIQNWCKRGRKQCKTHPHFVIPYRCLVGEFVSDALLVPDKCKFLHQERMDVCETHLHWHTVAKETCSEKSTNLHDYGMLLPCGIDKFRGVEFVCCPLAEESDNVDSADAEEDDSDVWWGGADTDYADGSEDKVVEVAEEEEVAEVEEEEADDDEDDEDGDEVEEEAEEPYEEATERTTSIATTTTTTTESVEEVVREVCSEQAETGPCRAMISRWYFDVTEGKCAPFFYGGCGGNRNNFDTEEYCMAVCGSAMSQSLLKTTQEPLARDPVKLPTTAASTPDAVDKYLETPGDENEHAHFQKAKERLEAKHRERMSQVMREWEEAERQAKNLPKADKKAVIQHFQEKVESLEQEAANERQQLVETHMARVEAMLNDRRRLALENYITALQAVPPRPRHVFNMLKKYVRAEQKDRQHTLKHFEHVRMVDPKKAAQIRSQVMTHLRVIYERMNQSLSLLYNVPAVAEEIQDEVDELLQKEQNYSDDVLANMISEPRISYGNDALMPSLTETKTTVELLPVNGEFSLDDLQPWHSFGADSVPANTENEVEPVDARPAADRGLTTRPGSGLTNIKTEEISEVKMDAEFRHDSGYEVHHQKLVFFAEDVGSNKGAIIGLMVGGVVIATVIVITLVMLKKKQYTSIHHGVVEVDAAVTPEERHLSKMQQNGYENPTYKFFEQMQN

For the compound `CC(=C(C#N)C#N)c1ccc2cc(N(C)CC[18F])ccc2c1`, the Ratio in series [1] stood at 1.3.

In the case of `CNc1ccc(-c2nc3ccc(O)cc3s2)cc1`, the outcome in series [2] was Active.

Consider `CNc1ccc(-c2cn3c(n2)sc2cc(OCCF)ccc23)cc1`, for which the result in series [3] was Active.

`[11CH3]Nc1ccc(-c2nc3ccc(O)cc3s2)cc1` [PITTSBURGH COMPOUND B]: the Drug uptake entry in series [4] and in [5] was “Active” each time.

Regarding `CNc1ccc(-c2cn3c(n2)sc2cc(OCC[18F])ccc23)cc1`, the Ki in [6] came out at 2.1 nM; in [7] it was 3.2 nM. Moreover, the Drug uptake entry in [4], in series [5], in series [12], in [13] and in series [14] was “Active” in each case. Besides, the remaining at 10 min worked out at 12% in series [8] and 92% in series [10]. Moreover, the remaining at 0.5 h in series [9] worked out at 5%; in series [11], 88%.

As to `CNc1ccc(/C=C/c2ccc(OCCOCCOCC[18F])cc2)cc1` [FLORBETABEN F18], the Ratio in series [1] is given as 1.5.

On to `[3H]Oc1ccc2nc(-c3ccc(NC)cc3)sc2c1`, for which the Drug uptake result in [15] and in series [16] was “Active” each time.
